System: Rattus norvegicus
Experiment: The compound was evaluated for its behavioral activity i.e., locomotor arousal in rat for a dose of 0.3 mg/kg in time interval of 1 hour
Type: functional
How it was run: (§1)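 Adult male Sprague-Dawley rats (150-200 g), 3-7 per group, given agent ip in saline containing DMSO; vehicle controls received saline/DMSO. Locomotion counted in an electronic activity monitor, reported as mean ± SEM counts/hour for 0-1, 1-2 and 2-3 h. Comparison by ANOVA, then post-hoc t tests against vehicle.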

Molecule	Count/h
COC(=O)[C@H]1C(c2ccc(I)cc2)C[C@H]2CCC1N2CCCF (stereo partly drawn)	759
COC(=O)[C@H]1C(c2ccc(I)cc2)C[C@H]2CCC1N2CCF (stereo partly drawn)	<2030

System: Rattus norvegicus
Experiment: The compound was evaluated for its behavioral activity i.e., locomotor arousal in rat for a dose of 0.3 mg/kg in time interval of 2 hours
Type: functional
How it was run: as §1

Molecule	Count/h
COC(=O)[C@H]1C(c2ccc(I)cc2)C[C@H]2CCC1N2CCCF (stereo partly drawn)	403
COC(=O)[C@H]1C(c2ccc(I)cc2)C[C@H]2CCC1N2CCF (stereo partly drawn)	<2945

System: Rattus norvegicus
Experiment: The compound was evaluated for its behavioral activity i.e., locomotor arousal in rat for a dose of 0.3 mg/kg in time interval of 3 hours
Type: functional
How it was run: as §1

Molecule	Count/h
COC(=O)[C@H]1C(c2ccc(I)cc2)C[C@H]2CCC1N2CCCF (stereo partly drawn)	210
COC(=O)[C@H]1C(c2ccc(I)cc2)C[C@H]2CCC1N2CCF (stereo partly drawn)	<3459

System: Rattus norvegicus
Experiment: The compound was evaluated for its behavioral activity i.e., locomotor arousal in rat for a dose of 1 mg/kg in time interval of 1 hour
Type: functional
How it was run: as §1

Molecule	Count/h
COC(=O)[C@H]1C(c2ccc(I)cc2)C[C@H]2CCC1N2C (stereo partly drawn)	<6820
COC(=O)[C@H]1C(c2ccc(I)cc2)C[C@H]2CCC1N2CCCF (stereo partly drawn)	<1943
COC(=O)[C@H]1C(c2ccc(I)cc2)C[C@H]2CCC1N2CCF (stereo partly drawn)	<4180
COC(=O)[C@@H]1C2CC[C@@H](C[C@@H]1OC(=O)c1ccccc1)N2C (single isomer, unassigned) [COCAINE]	<14940

System: Rattus norvegicus
Experiment: The compound was evaluated for its behavioral activity i.e., locomotor arousal in rat for a dose of 1 mg/kg in time interval of 2 hours
Type: functional
How it was run: as §1

Molecule	Count/h
COC(=O)[C@H]1C(c2ccc(I)cc2)C[C@H]2CCC1N2C (stereo partly drawn)	<9990
COC(=O)[C@H]1C(c2ccc(I)cc2)C[C@H]2CCC1N2CCCF (stereo partly drawn)	<1071
COC(=O)[C@H]1C(c2ccc(I)cc2)C[C@H]2CCC1N2CCF (stereo partly drawn)	<4200
COC(=O)[C@@H]1C2CC[C@@H](C[C@@H]1OC(=O)c1ccccc1)N2C (single isomer, unassigned) [COCAINE]	<1960

System: Rattus norvegicus
Experiment: The compound was evaluated for its behavioral activity i.e., locomotor arousal in rat for a dose of 1 mg/kg in time interval of 3 hours
Type: functional
How it was run: as §1

Molecule	Count/h
COC(=O)[C@H]1C(c2ccc(I)cc2)C[C@H]2CCC1N2C (stereo partly drawn)	<9710
COC(=O)[C@H]1C(c2ccc(I)cc2)C[C@H]2CCC1N2CCCF (stereo partly drawn)	<325

System: Rattus norvegicus
Experiment: The compound was evaluated for its behavioral activity i.e., locomotor arousal in rat for a dose of 1 mg/kg in time interval of 3 hours, expressed as mean =/- SEM activity
Type: functional
How it was run: as §1

Molecule	Count/h
COC(=O)[C@H]1C(c2ccc(I)cc2)C[C@H]2CCC1N2CCF (stereo partly drawn)	<4400

System: Rattus norvegicus
Experiment: The compound was evaluated for its behavioral activity i.e., locomotor arousal in rat for a dose of 3 mg/kg in time interval of 1 hour
Type: functional
How it was run: as §1

Molecule	Count/h
COC(=O)[C@H]1C(c2ccc(I)cc2)C[C@H]2CCC1N2CCCF (stereo partly drawn)	<3791
COC(=O)[C@H]1C(c2ccc(I)cc2)C[C@H]2CCC1N2CCF (stereo partly drawn)	<6898
COC(=O)[C@@H]1C2CC[C@@H](C[C@@H]1OC(=O)c1ccccc1)N2C (single isomer, unassigned) [COCAINE]	<15710

System: Rattus norvegicus
Experiment: The compound was evaluated for its behavioral activity i.e., locomotor arousal in rat for a dose of 3 mg/kg in time interval of 2 hours
Type: functional
How it was run: as §1

Molecule	Count/h
COC(=O)[C@H]1C(c2ccc(I)cc2)C[C@H]2CCC1N2CCCF (stereo partly drawn)	<2109
COC(=O)[C@H]1C(c2ccc(I)cc2)C[C@H]2CCC1N2CCF (stereo partly drawn)	<7796
COC(=O)[C@@H]1C2CC[C@@H](C[C@@H]1OC(=O)c1ccccc1)N2C (single isomer, unassigned) [COCAINE]	<712

System: Rattus norvegicus
Experiment: The compound was evaluated for its behavioral activity i.e., locomotor arousal in rat for a dose of 3 mg/kg in time interval of 3 hours
Type: functional
How it was run: as §1

Molecule	Count/h
COC(=O)[C@H]1C(c2ccc(I)cc2)C[C@H]2CCC1N2CCCF (stereo partly drawn)	<1410
COC(=O)[C@H]1C(c2ccc(I)cc2)C[C@H]2CCC1N2CCF (stereo partly drawn)	<7562

Molecular target: Sodium-dependent dopamine transporter (Rattus norvegicus, UniProt P23977)
Sequence (P23977 whole entry): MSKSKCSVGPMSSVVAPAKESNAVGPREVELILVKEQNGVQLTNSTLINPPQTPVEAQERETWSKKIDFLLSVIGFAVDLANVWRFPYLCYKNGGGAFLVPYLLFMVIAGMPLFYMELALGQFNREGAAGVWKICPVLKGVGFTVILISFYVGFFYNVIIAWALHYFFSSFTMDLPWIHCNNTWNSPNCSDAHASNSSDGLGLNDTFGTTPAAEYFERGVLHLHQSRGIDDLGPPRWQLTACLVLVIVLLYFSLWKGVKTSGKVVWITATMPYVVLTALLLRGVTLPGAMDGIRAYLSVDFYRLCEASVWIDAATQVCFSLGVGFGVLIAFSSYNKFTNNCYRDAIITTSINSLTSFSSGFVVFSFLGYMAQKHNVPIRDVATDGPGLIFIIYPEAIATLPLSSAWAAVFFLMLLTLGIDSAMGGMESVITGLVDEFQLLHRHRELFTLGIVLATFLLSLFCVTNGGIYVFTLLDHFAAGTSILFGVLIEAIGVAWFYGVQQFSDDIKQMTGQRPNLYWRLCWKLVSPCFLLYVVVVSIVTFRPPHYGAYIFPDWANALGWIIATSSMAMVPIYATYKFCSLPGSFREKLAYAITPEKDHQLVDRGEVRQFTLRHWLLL
Experiment: Binding affinity for dopamine transporters in rat brain tissue.
Type: tissue-based
How it was run: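 Crude membrane fraction from rat corpus striatum homogenate. Nonspecific binding defined with 30 μM methylphenidate. Each agent tested at six concentrations in duplicate. Concentration-inhibition curves computer-fit for IC50 ± SEM, converted to Ki = IC50/(1 + [L/Kd]).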

Molecule	Ki [nM]
COC(=O)[C@H]1C(c2ccc(I)cc2)C[C@H]2CCC1N2C (stereo partly drawn)	1.4
CC(C)OC(=O)[C@@H]1C2CC[C@H](C[C@@H]1c1ccc(I)cc1)N2CCF	4.4
CC(C)OC(=O)[C@@H]1C2CC[C@H](C[C@@H]1c1ccc(I)cc1)N2CCCF	1.2
COC(=O)[C@H]1C(c2ccc(I)cc2)C[C@H]2CCC1N2CCCF (stereo partly drawn)	3.5
COC(=O)[C@H]1C(c2ccc(I)cc2)C[C@H]2CCC1N2CCF (stereo partly drawn)	4
(2S,5R)-8-(2-Fluoro-ethyl)-3-(4-trimethylstannanyl-phenyl)-8-aza-bicyclo[3.2.1]octane-2-carboxylic acid methyl ester	> 10000
(2S,5R)-8-(3-Fluoro-propyl)-3-(4-trimethylstannanyl-phenyl)-8-aza-bicyclo[3.2.1]octane-2-carboxylic acid isopropyl ester	> 10000
(2S,5R)-8-(3-Fluoro-propyl)-3-(4-trimethylstannanyl-phenyl)-8-aza-bicyclo[3.2.1]octane-2-carboxylic acid methyl ester	> 10000

Source: ChEMBL document CHEMBL1127520, “N-omega-fluoroalkyl analogs of (1R)-2 beta-carbomethoxy-3 beta-(4-iodophenyl)-tropane (beta-CIT): radiotracers for positron emission tomography and single photon emission computed tomography imaging of dopamine transporters” (J Med Chem, 1994)
